Measured values taken from BindingDB's records for doi:10.1021/ml1001807 (2011).

Assays:
[1] = target: Tyrosine-protein kinase JAK2 (Homo sapiens, UniProt O60674); assay: Inhibition of JAK2 by TR-FRET based LanthaScreen assay
[2] = target: Rho-associated protein kinase 2 (Homo sapiens, UniProt O75116); assay: Inhibition of ROCK2 by Caliper mobility shift assay
Procedure, shortened: (§1)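 Caliper mobility shift kinase assay with phosphorylation of a substrate; IC50 derived from two independent experiments.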

[3] = target: Receptor tyrosine-protein kinase erbB-2 (Homo sapiens, UniProt P04626); assay: Inhibition of HER2 by TR-FRET based LanthaScreen assay
Procedure, shortened: (§2)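 TR-FRET LanthaScreen kinase assay with phosphorylation of a substrate; FGFR3 used as the K651E mutant. IC50 derived from two independent experiments; for some compounds, ALK and cKIT values are averages ± SDs of three independent experiments.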

[4] = target: Insulin-like growth factor 1 receptor (Homo sapiens, UniProt P08069); assay: Inhibition of IGF1R by TR-FRET based LanthaScreen assay; procedure, shortened: as §2
Ephrin type-A receptor 4 = Ephrin type-A receptor 4 (Homo sapiens, UniProt P54764); assay: Inhibition of EPHA4 by TR-FRET based LanthaScreen assay; procedure, shortened: as §2
[5] = target: Serine/threonine-protein kinase N1 (Homo sapiens, UniProt Q16512); assay: Inhibition of PKN1 by Caliper mobility shift assay; procedure, shortened: as §1
Aurora kinase A = Aurora kinase A (Homo sapiens, UniProt O14965); assay: Inhibition of Aurora A kinase by Caliper mobility shift assay; procedure, shortened: as §1
[6] = target: Cyclin-dependent kinase 2 (Homo sapiens, UniProt P24941); assay: Inhibition of CDK2A by Caliper mobility shift assay
Procedure, shortened: (§3)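 Caliper microfluidic mobility shift readout of substrate phosphorylation, run per the group's earlier kinase protocol. IC50 taken from two independent experiments.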

[7] = target: Tyrosine-protein kinase JAK3 (Homo sapiens, UniProt P52333); assay: Inhibition of JAK3 by Caliper mobility shift assay; procedure, shortened: as §1
[8] = target: Proto-oncogene tyrosine-protein kinase receptor Ret (Homo sapiens, UniProt P07949); assay: Inhibition of RET by TR-FRET based LanthaScreen assay; procedure, shortened: as §2
[9] = target: Serine/threonine-protein kinase N2 (Homo sapiens, UniProt Q16513); assay: Inhibition of PKN2 by Caliper mobility shift assay; procedure, shortened: as §1
[10] = target: ALK tyrosine kinase receptor (Homo sapiens, UniProt Q9UM73); assay: Inhibition of ALK by TR-FRET based LanthaScreen assay; procedure, shortened: as §2
[11] = target: Tyrosine-protein kinase receptor UFO (Homo sapiens, UniProt P30530); assay: Inhibition of Axl by TR-FRET based LanthaScreen assay; procedure, shortened: as §2
Insulin receptor = Insulin receptor (Homo sapiens, UniProt P06213); assay: Inhibition of INSR by TR-FRET based LanthaScreen assay; procedure, shortened: as §2
[12] = target: Fibroblast growth factor receptor 3 (Homo sapiens, UniProt P22607); assay: Inhibition of FGFR3 by TR-FRET based LanthaScreen assay; procedure, shortened: as §2
[13] = target: Tyrosine-protein kinase ZAP-70 (Homo sapiens, UniProt P43403); assay: Inhibition of ZAP70 by TR-FRET based LanthaScreen assay; procedure, shortened: as §2
[14] = target: Tyrosine-protein kinase JAK1 (Homo sapiens, UniProt P23458); assay: Inhibition of JAK1 by TR-FRET based LanthaScreen assay
[15] = target: Glycogen synthase kinase-3 beta (Homo sapiens, UniProt P49841); assay: Inhibition of GSK3-beta by TR-FRET based LanthaScreen assay; procedure, shortened: as §2
[16] = target: cAMP-dependent protein kinase catalytic subunit alpha (Homo sapiens, UniProt P17612); assay: Inhibition of PKAalpha by Caliper mobility shift assay
Ephrin type-B receptor 4 = Ephrin type-B receptor 4 (Homo sapiens, UniProt P54760); assay: Inhibition of EPHB4 by TR-FRET based LanthaScreen assay; procedure, shortened: as §2
[17] = target: Hepatocyte growth factor receptor (Homo sapiens, UniProt P08581); assay: Inhibition of HGFR by TR-FRET based LanthaScreen assay
Procedure, shortened: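 LanthaScreen TR-FRET kinase format, run per the group's earlier protocol. IC50 from two independent experiments; for some compounds, PDGFRα and VEGFR2 values are means ± SD of three independent runs. The FGFR3 used was the K651E mutant.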

[18] = target: Mitogen-activated protein kinase 14 (Homo sapiens, UniProt Q16539); assay: Inhibition of p38alpha by Caliper mobility shift assay; procedure, shortened: as §3
[19] = target: 3-phosphoinositide-dependent protein kinase 1 (Homo sapiens) (UniProt O15530); assay: Inhibition of PDK1 by Caliper mobility shift assay

Mitogen-activated protein kinase 14, sequence (Q16539 whole entry): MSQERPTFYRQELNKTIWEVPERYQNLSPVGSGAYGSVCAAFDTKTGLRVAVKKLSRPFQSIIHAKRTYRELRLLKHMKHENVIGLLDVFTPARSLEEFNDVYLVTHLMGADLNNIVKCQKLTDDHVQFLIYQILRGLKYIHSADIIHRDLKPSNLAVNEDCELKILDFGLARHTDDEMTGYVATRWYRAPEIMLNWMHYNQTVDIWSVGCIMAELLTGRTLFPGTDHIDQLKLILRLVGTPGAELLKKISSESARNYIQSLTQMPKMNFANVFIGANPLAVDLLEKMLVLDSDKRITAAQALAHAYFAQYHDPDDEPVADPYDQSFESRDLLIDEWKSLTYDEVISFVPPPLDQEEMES
Tyrosine-protein kinase ZAP-70, sequence (P43403 whole entry): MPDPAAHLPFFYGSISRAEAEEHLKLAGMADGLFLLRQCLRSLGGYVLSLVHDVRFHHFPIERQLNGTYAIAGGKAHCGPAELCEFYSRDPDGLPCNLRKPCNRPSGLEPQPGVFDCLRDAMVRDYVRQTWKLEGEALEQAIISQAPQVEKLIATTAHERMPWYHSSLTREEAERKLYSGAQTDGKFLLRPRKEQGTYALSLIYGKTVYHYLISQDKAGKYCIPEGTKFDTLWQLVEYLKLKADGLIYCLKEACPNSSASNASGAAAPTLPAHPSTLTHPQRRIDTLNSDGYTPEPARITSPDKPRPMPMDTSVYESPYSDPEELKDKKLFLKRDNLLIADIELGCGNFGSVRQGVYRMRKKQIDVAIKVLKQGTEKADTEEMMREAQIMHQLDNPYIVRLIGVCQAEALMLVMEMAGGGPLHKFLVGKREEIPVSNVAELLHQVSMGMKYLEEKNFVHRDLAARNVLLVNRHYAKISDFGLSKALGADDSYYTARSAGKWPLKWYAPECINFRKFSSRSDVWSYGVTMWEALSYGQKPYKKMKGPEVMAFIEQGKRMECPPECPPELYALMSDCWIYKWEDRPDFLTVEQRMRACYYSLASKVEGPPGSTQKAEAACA
Glycogen synthase kinase-3 beta, sequence (P49841 whole entry): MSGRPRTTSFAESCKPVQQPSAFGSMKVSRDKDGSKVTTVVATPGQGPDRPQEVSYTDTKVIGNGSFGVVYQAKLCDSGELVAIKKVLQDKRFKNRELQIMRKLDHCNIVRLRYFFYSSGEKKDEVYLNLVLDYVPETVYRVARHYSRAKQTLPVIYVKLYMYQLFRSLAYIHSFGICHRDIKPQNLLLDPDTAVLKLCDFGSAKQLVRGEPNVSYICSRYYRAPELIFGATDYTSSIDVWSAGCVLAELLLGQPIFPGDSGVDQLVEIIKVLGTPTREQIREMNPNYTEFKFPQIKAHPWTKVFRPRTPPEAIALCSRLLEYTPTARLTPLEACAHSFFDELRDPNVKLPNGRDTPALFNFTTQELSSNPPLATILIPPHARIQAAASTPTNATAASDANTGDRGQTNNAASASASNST
Tyrosine-protein kinase receptor UFO, sequence (P30530 whole entry): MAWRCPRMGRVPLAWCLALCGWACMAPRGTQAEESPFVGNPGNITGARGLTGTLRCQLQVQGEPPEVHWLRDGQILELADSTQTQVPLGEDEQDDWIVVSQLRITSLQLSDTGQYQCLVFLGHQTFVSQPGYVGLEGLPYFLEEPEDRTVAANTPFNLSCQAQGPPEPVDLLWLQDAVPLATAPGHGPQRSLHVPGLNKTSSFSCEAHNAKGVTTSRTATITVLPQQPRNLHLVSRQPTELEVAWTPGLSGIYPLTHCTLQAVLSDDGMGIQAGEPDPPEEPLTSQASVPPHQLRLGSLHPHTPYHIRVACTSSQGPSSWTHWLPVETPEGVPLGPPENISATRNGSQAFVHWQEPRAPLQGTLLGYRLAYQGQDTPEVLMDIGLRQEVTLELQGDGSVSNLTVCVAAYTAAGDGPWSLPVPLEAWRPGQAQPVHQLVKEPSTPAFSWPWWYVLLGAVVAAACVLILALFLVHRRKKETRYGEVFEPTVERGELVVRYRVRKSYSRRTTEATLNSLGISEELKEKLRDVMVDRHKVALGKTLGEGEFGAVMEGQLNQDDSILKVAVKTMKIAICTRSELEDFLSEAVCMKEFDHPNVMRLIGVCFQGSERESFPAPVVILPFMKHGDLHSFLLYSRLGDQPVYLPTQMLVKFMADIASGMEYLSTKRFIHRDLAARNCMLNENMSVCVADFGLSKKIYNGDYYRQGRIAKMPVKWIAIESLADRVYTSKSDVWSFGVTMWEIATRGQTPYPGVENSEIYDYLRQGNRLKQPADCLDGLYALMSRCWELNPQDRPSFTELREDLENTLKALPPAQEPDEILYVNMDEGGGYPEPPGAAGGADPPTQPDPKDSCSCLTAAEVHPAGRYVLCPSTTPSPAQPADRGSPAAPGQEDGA
Proto-oncogene tyrosine-protein kinase receptor Ret, sequence (P07949 whole entry): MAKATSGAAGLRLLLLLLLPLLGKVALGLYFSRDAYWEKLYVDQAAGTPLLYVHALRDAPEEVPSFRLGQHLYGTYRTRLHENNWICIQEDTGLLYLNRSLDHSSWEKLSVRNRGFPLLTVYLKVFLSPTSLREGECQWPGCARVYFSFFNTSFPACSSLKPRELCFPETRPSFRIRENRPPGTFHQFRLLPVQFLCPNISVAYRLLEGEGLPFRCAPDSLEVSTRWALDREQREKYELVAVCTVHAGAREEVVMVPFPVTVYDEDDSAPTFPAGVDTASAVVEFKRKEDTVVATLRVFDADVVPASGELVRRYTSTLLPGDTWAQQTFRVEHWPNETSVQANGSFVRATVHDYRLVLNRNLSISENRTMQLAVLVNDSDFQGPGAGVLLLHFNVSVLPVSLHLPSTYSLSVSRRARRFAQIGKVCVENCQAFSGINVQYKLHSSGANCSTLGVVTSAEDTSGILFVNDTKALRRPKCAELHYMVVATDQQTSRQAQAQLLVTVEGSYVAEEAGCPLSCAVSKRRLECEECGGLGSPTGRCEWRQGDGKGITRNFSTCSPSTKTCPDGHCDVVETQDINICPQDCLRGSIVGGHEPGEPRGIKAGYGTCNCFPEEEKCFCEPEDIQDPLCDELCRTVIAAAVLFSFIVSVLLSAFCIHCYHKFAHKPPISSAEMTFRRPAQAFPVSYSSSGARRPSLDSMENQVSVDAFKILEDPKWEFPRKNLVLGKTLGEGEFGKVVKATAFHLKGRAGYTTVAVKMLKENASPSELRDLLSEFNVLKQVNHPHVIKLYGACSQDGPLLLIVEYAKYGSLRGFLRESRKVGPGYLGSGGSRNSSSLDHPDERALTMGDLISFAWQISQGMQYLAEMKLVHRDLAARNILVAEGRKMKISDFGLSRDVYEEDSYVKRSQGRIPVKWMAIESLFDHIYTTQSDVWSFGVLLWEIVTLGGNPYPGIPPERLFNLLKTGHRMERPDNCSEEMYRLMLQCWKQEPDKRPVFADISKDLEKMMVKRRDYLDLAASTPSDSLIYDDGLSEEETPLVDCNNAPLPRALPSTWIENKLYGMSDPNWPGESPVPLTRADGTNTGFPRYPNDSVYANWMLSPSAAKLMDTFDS
Receptor tyrosine-protein kinase erbB-2, sequence (P04626 whole entry): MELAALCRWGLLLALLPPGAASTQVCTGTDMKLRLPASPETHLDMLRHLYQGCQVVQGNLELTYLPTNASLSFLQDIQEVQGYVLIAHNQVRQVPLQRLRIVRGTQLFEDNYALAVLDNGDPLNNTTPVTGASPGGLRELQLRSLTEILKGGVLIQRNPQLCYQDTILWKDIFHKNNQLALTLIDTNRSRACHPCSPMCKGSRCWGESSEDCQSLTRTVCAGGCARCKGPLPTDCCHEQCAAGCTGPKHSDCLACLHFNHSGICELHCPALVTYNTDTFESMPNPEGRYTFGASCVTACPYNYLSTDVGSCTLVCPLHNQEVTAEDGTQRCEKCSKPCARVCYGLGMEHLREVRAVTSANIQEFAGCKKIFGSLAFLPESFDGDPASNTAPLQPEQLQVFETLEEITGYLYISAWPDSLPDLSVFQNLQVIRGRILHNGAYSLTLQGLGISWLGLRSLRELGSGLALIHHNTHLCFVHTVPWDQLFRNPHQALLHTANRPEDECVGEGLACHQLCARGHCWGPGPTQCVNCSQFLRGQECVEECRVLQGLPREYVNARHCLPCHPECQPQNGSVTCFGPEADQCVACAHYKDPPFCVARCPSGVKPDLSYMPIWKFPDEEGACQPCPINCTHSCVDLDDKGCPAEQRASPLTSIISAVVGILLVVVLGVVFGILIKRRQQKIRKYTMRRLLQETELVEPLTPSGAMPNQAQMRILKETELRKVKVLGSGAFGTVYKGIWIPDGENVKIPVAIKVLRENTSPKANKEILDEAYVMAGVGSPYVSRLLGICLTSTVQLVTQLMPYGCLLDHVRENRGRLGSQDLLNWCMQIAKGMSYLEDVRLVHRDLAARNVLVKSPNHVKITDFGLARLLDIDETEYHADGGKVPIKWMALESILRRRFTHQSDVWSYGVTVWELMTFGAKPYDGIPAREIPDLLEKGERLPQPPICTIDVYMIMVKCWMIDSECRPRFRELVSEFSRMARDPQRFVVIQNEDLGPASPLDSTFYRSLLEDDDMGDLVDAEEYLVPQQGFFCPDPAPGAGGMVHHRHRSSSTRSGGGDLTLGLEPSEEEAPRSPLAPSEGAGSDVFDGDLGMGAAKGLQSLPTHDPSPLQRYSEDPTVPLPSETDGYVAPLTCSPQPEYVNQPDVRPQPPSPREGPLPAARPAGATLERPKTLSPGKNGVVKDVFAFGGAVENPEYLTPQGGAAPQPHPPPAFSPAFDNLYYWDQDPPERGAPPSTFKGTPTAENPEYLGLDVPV
Aurora kinase A, sequence (O14965 whole entry): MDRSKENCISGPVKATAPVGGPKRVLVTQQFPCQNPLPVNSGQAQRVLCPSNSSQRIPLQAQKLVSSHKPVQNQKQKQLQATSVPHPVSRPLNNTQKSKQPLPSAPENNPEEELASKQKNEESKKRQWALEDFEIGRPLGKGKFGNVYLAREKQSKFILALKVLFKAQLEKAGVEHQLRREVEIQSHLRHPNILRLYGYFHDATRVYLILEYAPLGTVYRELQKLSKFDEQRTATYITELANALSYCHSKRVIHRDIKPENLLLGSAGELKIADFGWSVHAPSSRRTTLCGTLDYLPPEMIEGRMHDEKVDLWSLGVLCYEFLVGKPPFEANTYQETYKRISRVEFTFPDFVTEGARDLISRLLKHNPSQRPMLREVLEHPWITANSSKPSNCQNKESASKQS

COc1cc(O)c2c(c1)CCCC(=O)C(=O)C(O)CCC[C@H](C)OC2=O (stereo partly drawn) [L-783277]
IC50 [1]: > 10 µM
IC50 [2]: > 10 µM
IC50 [3]: > 10 µM
IC50 [4]: > 10 µM
IC50 (Ephrin type-A receptor 4): > 10 µM
IC50 [5]: > 10 µM
IC50 (Aurora kinase A): > 10 µM
IC50 [6]: > 10 µM
IC50 [7]: > 10 µM
IC50 [8]: > 10 µM
IC50 [9]: > 10 µM
IC50 [10]: 0.763 µM
IC50 [11]: > 10 µM
IC50 (Insulin receptor): > 10 µM
IC50 [12]: > 10 µM
IC50 [13]: > 10 µM
IC50 [14]: > 10 µM
IC50 [15]: > 10 µM
IC50 [16]: > 10 µM
IC50 (Ephrin type-B receptor 4): > 10 µM
IC50 [17]: > 10 µM
IC50 [18]: > 10 µM
IC50 [19]: > 10 µM
